From ChEMBL document CHEMBL1817551, “Design of small molecule inhibitors of acetyl-CoA carboxylase 1 and 2 showing reduction of hepatic malonyl-CoA levels in vivo in obese Zucker rats” (Bioorg Med Chem, 2011) come the findings set out here.

A short description of series [1]: Half life in C57BL/6 mouse at 20 umol/kg, po. The class given is ADME, organism-based. Conditions: in vivo.
In series [2] the target is Acetyl-Coenzyme A carboxylase 2 (Rattus norvegicus, UniProt Q1HEC0). The series can be described thus: Inhibition of ACC2 […] preincubated for 15 mins measured after 1.5 hrs using Malachite green reagent method.
Series [3] in a line: Fraction unbound in human plasma at 10 uM after 18 hrs by equilibrium dialysis method. The class given is ADME, cell-free.
Series [4] in a line: Solubility of the compound after 16 hrs by LC-UV/MS analysis. The class given is physicochemical.
Series [5] in a line: Lipophilicity, log D of the compound. In kind it is physicochemical. Particulars: octanol/water.
Another series addresses T1, CYP1A2 (Homo sapiens, UniProt P05177).
T1 sequence (P05177 whole entry): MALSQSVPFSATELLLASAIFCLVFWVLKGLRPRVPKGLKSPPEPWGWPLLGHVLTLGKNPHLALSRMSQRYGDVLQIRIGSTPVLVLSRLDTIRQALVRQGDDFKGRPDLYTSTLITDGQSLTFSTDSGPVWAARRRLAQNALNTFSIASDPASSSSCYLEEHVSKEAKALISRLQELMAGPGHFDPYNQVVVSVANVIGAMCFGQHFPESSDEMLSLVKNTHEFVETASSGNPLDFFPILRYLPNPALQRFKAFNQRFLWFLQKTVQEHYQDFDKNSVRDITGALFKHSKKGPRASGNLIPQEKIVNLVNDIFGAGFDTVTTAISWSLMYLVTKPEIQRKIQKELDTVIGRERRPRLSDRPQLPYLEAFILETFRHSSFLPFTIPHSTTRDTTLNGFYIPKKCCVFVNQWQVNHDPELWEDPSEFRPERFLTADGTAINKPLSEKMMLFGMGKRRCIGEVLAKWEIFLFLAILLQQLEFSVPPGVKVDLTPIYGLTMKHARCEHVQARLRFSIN
The series can be described thus: Inhibition of CYP1A2 at 13 uM. In kind it is ADME.

Series [6] is described as follows: Volume of distribution in C57BL/6 mouse at 20 umol/kg, iv and 20 umol/kg, po. The class given is ADME, organism-based. Conditions: in vivo.
In series [7] the target is Acetyl-CoA carboxylase 1 (Rattus norvegicus, UniProt P11497). The series can be described thus: Inhibition of rat ACC1 assessed as inorganic phosphate generation preincubated for 5 mins measured after 1.5 hrs using Malachite green reagent method.
Series [8] concerns the target Acetyl-CoA carboxylase 1 (Homo sapiens, UniProt Q13085). The series can be described thus: Inhibition of human recombinant his-tagged ACC1 expressed in baculovirus/Sf9 cell assessed as inorganic phosphate formation […] measured after 1.5 hrs by Malachite green reagent method.
Series [9] can be described thus: Clearance in Sprague-Dawley rat at 3 to 5 umol/kg, iv. The class given is ADME, organism-based. Particulars: in vivo.
The nature of series [10]: Intrinsic clearance in human liver microsome at 1 uM after 30 mins by LC-UV/MS analysis. In kind it is ADME. Particulars: liver microsomes.
A short description of series [11]: Clearance in C57BL/6 mouse at 20 umol/kg, iv and 20 umol/kg, po. The class given is ADME, organism-based. Conditions: in vivo.
A further series deals with Acetyl-CoA carboxylase 2 (Homo sapiens, UniProt O00763). The series can be described thus: Inhibition of human recombinant his-tagged ACC2 expressed in baculovirus/Sf9 cell assessed as inorganic phosphate formation […] measured after 1.5 hrs by Malachite green reagent method.
For series [12], the system named is Rattus norvegicus. The series can be described thus: Ratio of […] to fraction unbound in Sprague-Dawley rat at 3 to 5 umol/kg, iv. The class given is ADME, organism-based. Particulars: in vivo.
The next series deals with CYP3A4 (Homo sapiens, UniProt P08684). The series can be described thus: Inhibition of CYP3A4 at 13 uM. In kind it is ADME.
The target of series [13] is Voltage-gated inwardly rectifying potassium channel KCNH2 (Homo sapiens, UniProt Q12809).
The target in another series is CYP2C9 (Homo sapiens, UniProt P11712). The experiment in a line: Inhibition of CYP2C9 at 13 uM. In kind it is ADME.
The next series concerns the target CYP2C19 (Homo sapiens, UniProt P33261). The series can be described thus: Inhibition of CYP2C19 at 13 uM. The class given is ADME.
The target of another series is CYP2D6 (Homo sapiens, UniProt P10635). The series can be described thus: Inhibition of CYP2D6 at 13 uM. In kind it is ADME.
For a further series, the species on record is Homo sapiens. The series can be described thus: Ratio IC50 for human ACC2 to IC50 for human ACC1.
The subject of series [14] is Rattus norvegicus. The experiment in a line: Antiobesity activity in obese Zucker rat assessed as reduction in hepatic malonyl-coA level, iv administered 2 hrs. Also noted: scale not given: the % may be the effect or the level left. The class given is functional. In a few lines: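 Obese Zucker rats were anaesthetized with Inactin (180 mg/kg ip), tracheotomized and fitted with carotid and jugular catheters. After 1.5 h post-surgery stabilization at 37.5 °C, compound or vehicle was infused iv; lean vehicle controls were included. Hepatic malonyl-CoA was measured by ion-pair HPLC–negative ESI MS/MS against a ¹³C₃ internal standard and related to plasma free exposure (fu×Cp/rat ACC2 IC50).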

A short description of series [15]: Oral bioavailability in C57BL/6 mouse at 20 umol/kg. The class given is ADME, organism-based. Conditions: in vivo.

Values after ≈ are worked out from the molar mass of the structure shown. A value given as a limit tells only on which side of the number the result lay.

Sequence of Acetyl-CoA carboxylase 2 (O00763 whole entry): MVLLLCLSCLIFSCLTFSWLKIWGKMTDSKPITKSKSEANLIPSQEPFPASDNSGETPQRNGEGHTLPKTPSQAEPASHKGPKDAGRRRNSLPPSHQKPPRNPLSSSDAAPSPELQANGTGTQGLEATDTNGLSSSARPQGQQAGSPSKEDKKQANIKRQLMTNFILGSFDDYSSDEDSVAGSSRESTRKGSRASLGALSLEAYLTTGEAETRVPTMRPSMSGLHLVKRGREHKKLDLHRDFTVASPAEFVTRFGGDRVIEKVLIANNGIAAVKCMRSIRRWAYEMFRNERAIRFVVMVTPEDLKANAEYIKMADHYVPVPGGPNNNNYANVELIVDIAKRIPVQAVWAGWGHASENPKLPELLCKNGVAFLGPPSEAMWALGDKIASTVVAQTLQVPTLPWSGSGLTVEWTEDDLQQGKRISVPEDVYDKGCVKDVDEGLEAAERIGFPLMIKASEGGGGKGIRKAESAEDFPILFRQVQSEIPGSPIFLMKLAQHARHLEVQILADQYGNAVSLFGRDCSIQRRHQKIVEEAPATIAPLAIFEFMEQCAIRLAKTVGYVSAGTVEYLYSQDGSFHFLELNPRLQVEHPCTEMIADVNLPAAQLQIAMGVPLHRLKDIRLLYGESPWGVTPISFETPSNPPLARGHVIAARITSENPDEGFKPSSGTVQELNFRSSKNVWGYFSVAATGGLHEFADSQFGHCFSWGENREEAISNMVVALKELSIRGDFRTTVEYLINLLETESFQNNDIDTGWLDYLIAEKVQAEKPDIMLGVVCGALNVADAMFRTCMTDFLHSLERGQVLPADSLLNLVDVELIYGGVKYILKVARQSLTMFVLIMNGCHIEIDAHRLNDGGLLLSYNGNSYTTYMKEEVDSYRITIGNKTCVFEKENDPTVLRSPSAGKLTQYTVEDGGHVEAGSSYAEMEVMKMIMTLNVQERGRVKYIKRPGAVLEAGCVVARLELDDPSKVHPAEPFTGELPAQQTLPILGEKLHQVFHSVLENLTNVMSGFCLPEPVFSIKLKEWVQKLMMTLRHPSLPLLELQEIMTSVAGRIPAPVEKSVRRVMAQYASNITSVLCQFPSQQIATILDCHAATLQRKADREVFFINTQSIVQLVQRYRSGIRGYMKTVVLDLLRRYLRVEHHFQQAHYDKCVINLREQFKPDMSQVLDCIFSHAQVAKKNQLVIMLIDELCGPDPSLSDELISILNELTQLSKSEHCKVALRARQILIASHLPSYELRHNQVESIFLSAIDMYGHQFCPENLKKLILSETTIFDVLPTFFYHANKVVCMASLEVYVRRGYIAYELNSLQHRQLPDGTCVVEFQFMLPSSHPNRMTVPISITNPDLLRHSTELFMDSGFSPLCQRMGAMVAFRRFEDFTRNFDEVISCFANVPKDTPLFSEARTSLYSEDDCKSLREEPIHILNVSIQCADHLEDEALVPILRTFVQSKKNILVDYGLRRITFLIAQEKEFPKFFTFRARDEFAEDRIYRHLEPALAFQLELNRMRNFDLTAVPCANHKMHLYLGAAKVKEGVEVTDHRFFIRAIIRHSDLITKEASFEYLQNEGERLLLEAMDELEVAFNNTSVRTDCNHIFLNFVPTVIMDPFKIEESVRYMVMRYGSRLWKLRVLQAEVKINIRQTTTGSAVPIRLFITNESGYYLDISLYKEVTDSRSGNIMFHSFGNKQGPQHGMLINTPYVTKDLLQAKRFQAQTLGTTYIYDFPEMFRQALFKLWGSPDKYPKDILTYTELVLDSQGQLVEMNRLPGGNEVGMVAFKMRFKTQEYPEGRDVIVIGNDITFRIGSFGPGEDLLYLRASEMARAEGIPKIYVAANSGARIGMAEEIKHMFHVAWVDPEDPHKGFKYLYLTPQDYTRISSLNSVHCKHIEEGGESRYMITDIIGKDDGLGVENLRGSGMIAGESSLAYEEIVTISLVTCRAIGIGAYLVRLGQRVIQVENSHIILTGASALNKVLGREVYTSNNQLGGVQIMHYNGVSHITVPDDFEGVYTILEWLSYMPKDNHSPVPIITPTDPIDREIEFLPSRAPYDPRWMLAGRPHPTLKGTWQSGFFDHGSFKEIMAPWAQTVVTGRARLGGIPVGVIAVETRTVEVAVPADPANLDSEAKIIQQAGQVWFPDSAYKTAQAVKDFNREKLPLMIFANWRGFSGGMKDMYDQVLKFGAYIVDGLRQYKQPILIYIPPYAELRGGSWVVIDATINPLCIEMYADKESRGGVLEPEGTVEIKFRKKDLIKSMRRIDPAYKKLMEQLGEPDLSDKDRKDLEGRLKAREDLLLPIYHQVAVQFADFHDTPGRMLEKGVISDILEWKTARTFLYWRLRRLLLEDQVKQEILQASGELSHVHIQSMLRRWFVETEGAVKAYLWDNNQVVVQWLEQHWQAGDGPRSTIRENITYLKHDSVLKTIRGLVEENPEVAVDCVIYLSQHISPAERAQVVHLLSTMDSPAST
Sequence of Acetyl-Coenzyme A carboxylase 2 (Q1HEC0 whole entry): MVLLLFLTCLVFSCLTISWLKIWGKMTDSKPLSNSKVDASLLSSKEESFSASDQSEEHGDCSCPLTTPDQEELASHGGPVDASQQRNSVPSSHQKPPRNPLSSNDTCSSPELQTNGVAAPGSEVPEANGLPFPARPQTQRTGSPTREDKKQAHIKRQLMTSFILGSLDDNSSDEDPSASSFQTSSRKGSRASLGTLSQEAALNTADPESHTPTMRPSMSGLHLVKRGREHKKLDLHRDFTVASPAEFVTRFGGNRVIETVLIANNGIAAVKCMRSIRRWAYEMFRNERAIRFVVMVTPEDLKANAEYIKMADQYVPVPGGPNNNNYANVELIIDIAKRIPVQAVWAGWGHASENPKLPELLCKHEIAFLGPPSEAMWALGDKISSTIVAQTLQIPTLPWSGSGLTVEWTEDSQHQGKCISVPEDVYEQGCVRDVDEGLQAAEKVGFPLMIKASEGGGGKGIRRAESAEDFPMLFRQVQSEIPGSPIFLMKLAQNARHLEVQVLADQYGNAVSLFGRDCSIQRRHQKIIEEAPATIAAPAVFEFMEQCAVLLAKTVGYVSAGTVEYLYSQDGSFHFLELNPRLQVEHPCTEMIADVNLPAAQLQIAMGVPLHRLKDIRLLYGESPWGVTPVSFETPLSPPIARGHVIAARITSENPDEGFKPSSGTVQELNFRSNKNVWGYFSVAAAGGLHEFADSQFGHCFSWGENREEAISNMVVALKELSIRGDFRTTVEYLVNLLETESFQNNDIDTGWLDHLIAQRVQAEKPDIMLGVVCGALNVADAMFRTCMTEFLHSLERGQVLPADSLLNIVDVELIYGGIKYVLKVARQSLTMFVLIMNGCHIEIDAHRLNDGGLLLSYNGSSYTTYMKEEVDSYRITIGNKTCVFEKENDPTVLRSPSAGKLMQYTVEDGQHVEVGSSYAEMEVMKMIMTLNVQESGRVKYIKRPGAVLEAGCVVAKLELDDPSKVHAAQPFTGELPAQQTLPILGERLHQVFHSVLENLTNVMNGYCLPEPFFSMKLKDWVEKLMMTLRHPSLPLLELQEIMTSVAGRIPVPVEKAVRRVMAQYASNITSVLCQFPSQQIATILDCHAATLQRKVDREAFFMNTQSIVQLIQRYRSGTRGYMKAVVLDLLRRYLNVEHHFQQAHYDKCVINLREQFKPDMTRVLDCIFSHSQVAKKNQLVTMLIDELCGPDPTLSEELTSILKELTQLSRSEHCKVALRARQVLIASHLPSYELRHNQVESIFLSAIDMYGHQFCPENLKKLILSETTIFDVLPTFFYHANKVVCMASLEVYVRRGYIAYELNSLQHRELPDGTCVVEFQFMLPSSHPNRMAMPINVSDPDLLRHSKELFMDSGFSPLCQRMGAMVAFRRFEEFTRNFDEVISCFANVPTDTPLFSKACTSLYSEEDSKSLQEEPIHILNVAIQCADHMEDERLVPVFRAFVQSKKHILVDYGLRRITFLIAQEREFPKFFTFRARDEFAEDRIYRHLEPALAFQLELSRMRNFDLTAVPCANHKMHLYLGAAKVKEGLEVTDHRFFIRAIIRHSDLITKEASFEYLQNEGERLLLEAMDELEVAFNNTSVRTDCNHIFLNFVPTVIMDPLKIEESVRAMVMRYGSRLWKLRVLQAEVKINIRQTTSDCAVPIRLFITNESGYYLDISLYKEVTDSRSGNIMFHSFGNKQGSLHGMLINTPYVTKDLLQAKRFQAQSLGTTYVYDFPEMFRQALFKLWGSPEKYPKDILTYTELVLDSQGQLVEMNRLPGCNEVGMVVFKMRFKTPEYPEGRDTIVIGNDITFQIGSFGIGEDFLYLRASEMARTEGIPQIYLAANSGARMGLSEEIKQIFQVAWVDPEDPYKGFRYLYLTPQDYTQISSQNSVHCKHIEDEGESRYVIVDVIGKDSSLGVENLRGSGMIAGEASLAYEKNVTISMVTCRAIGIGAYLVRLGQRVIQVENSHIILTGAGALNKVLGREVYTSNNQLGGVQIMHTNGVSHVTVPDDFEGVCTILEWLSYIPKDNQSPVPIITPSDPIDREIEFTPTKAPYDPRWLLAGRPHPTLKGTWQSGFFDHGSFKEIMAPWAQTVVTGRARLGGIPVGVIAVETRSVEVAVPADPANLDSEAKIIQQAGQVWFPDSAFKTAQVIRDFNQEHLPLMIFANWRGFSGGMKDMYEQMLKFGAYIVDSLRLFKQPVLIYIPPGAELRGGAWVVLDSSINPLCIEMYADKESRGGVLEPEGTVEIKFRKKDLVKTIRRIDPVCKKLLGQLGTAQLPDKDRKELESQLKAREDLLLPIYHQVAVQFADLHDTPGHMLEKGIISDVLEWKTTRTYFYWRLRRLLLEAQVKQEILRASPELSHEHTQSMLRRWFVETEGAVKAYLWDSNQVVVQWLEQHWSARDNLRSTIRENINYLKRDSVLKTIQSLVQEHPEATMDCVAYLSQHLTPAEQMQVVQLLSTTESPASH

In turn, `CN(C)CCC1CCN(c2cc(C(=O)NC[C@H]3CC[C@H](CNC(=O)OC(C)(C)C)CC3)c3ccccc3n2)CC1` showed a half-life in series [1] of 4.5 h. Further, the IC50 was 190 nM in series [2]; 460 nM on Acetyl-CoA carboxylase 1 [7]; 1200 nM on Acetyl-CoA carboxylase 1 [8]; 110 nM on Acetyl-CoA carboxylase 2; greater than 33000 nM in series [13]. This compound also displayed a fraction unbound at 18 h, 10 µM in [3] of 0.034. This compound came in with a solubility at 16 h in series [4] of 79 µM (≈ 43.6 µg/mL). The same compound came in with a logD in [5] of 3.6. The inhibition at 13 µM against CYP1A2, against CYP3A4, at CYP2C9, on CYP2C19 and against CYP2D6 was less than 50% in each case. The compound also registered a Vd in [6] of 6.7 L/kg. In addition, the results for the clearance in series [9] and in series [11] were 32 mL/min/kg and 46 mL/min/kg, respectively. Further, the microsomal CLint at 1 µM in [10] was 14 µL/min/mg. The Ratio in the series on Rattus norvegicus [12] stood at 800. Besides, the Ratio IC50 in the series filed under Homo sapiens stood at 10. Further, the Activity in the series on Rattus norvegicus [14] turned out to be 50%. Moreover, the bioavailability in series [15] worked out at 131%.
